# Screens deposited in PubChem by several laboratories.
# CSN deneddyl inh: inhibitors of human CSN-mediated cullin deneddylation; Q92905; Purified CSN, SCF-Nedd8-OG deneddylation, fluorescence polarization; inhibition, % at 12.5 µM; 360,000 compounds, 0.38% hits; AID 651999;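 active = pattern-corrected inhibition above about 35%, with an unprinted fluorescence ratio check between 0.5 and 1.5, limit read from the data, passing the limit was not always enough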;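 note: 0% = enzyme with substrate and 100% = substrate without enzyme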
# Target sequence (Q92905 whole entry, looked up, one chain of several): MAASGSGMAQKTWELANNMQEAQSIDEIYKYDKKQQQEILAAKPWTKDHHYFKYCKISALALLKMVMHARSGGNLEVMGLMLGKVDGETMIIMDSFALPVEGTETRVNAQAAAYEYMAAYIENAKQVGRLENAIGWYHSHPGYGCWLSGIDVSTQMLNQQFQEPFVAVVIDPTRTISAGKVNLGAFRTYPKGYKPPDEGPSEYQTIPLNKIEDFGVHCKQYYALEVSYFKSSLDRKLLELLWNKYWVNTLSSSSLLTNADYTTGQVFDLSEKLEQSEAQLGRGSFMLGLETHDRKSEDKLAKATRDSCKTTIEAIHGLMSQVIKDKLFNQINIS
#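 Assay system: purified human Csn5 enzyme expressed in HEK293T cells; measure: % inhibition; also added: SCFSkp2-Nedd8OG substrate at 10 nM final; technique: fluorescence polarization; times: reaction 90 min, room temperature; medium: Tris buffer pH 7.5, NaCl, DTT, Tween-20, trehalose, ovalbumin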
# HNF4A DNA FP: change in binding of human HNF4 alpha to DNA. P41235. HNF4a-FITC DNA binding, fluorescence polarization, 1 h. activity change, % at 10 µM. 360,000 compounds, 0.3% hits; in the data active = activity change above about 30%, passing the limit was not always enough
# Rpn11 block: blocks the human proteasome subunit Rpn11; human 26S proteasome, Ub4-pepOG fluorescence polarization; 20S core pre-blocked with epoxomicin; 360,000 compounds, 0.59% hits; inhibition, % at 20 µM; O00487;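 active = inhibition at 20 µM, scaled to each plate's controls, above about 33%, limit read from the data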
# TPT1 inhibitor: blocks Candida albicans tRNA 2'-phosphotransferase; 300,000 compounds, 0.81% hits; inhibition, % at 5 µM; AID 1962; recombinant caTPT1, FP RNA substrate dephosphorylation;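 active = inhibition above the mean of all tested compounds plus 3 SD, set per screening campaign, cut at about 24% in these data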;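 note: plate controls were DMSO alone for no effect and ferristatin control at 100 nM for full effect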
# An asterisk follows results filed as active; / = no result shown. Only some compounds are listed: those with a hit (about 1.5% of all), similar ones and a draw of the others.
SMILES,CSN deneddyl inh,HNF4A DNA FP,Rpn11 block,TPT1 inhibitor
COCCCn1c(=O)/c(=C\c2ccccc2OC(F)F)s/c1=C(/C#N)C(=O)NCCOC,21,11,/,2
CCc1cc2c(=O)[nH]c(Cc3ccccc3)nc2s1,9,1,-8,-1
O=C(COC(=O)c1cncc(Br)c1)Nc1ccc(F)c(F)c1F,1,4,-7,/
CN(CCO)c1ccc2c(c1)OC[C@@H](Cc1ccccc1)NS2(=O)=O,-1,0,/,/
C#CCOCCOCCOCCNc1nc(N2CCN(C(=O)C([C@@H](C)O)n3cc([C@@H](N)CCCCN)nn3)CC2)nc(N2CCN(C(=O)[C@H](CO)n3cc([C@@H](N)C(C)C)nn3)CC2)n1 (some centres undefined),25,78*,0,/
COc1ccc([C@H]2CC(=O)C=C(c3c(OC)cccc3OC)C2)cc1,-1,2,1,/
COc1ccc(Cn2c(O)c(/C=N/NC(=O)c3cccnc3)c3ccccc3c2=O)cc1,31,44*,/,/
C(=N\NC1=Nc2cccc3cccc1c23)/c1ccccn1,14,54*,/,/
CS(=O)(=O)Nc1ccc(C2=NN(S(C)(=O)=O)C(c3ccc4c(c3)OCO4)C2)cc1 (centres undefined),11,79*,22,4
C[C@@H]1CN([C@H](C)CO)C(=O)Cc2cc(NC(=O)Nc3ccccc3)ccc2O[C@@H]1CN(C)C(=O)Nc1ccc2c(c1)OCO2,-2,3,5,/
O=c1/c(=C\c2ccc(O)cc2)sc2nc(-c3ccccc3)c(-c3ccccc3)n12,13,52*,28,15
CC(=O)NS(=O)(=O)c1ccc(NC(=S)NC(=O)c2ccco2)cc1,93*,14,10,-5
CCN(CC(=O)Nc1c(F)cccc1F)C(=O)CSC(=S)N1CCCC1,4,1,5,/
C#CCOCCOCCOCCNc1nc(N2CCN(C(=O)CCCCCCCCCCNC(=O)[C@H](CCCCN)n3cc(CCO)nn3)CC2)nc(N2CCN(C(=O)CCCCCCCCCCNC(=O)[C@H](CCCCN)n3cc(CCO)nn3)CC2)n1,104*,131,8,0
CC(C)[C@@H]1Cc2[nH][nH]c(=O)c2[C@H](C(C)C)O1,-5,-1,/,/
COc1cc(-c2ccc3oc(-c4ccsc4)cc(=O)c3c2)cc(OC)c1OC,1,0,18,/
CC(=O)Nc1cc(-c2ccc(N3CCN(C)CC3)cc2)cn2c(-c3ccc(F)c(Cl)c3)cnc12,1,5,27,/
NC(=O)c1ccc(NC(=O)COC(=O)c2ccc(Br)c(S(=O)(=O)N3CCOCC3)c2)cc1,-1,0,-6,/
N#Cc1ccsc1NC(=O)c1cnccn1,3,4,12,-3
Cc1ccc(N=C2NC(=O)/C(=C/c3cccn3C)S2)cc1C,1,3,6,7
Cn1c(=O)oc2cc(S(=O)(=O)NC3CCCCC3)ccc21,1,-2,-4,-3
NC(=O)c1c(N)[nH]c(C(=O)c2ccccc2)c1-c1ccccc1Br,108*,4,/,/
CCOC(=O)C1=C(c2ccccc2)N=c2s/c(=C\c3ccco3)c(=O)n2C1c1cccs1 (centres undefined),38*,-2,20,21
COC(=O)CCC(=O)OC1(C)C(=O)C=C2C=C(c3ccsc3)OC=C2C1=O (centres undefined),38*,8,1,10
CCOC(=O)Cn1nc(-c2ccc(Cl)cc2)cc1N,49*,6,9,0
SMILES,CSN deneddyl inh,HNF4A DNA FP,Rpn11 block,TPT1 inhibitor
C#CCOCCOCCOCCNc1nc(N2CCN(C(=O)CCCCCCCCCCNC(=O)[C@@H](CCSC)n3cc(CCO)nn3)CC2)nc(N2CCN(C(=O)CCCCCCCCCCNC(=O)[C@H]([C@@H](C)CC)n3cc(CCCCCN)nn3)CC2)n1,/,/,/,0
CCOC(=O)C1(C#N)Cc2ccccc2C1,-3,-1,0,/
O=C(NCCc1ccc(O)cc1)c1[nH]c(C(F)(F)F)nc1-c1ccccc1,5,0,12,/
O=c1nc(Nc2ccccc2)sc2ccc([N+](=O)[O-])cc12,43*,-3,19,-6
COc1ccc2[nH]cc(CCNS(=O)(=O)c3ccccc3)c2c1,60*,0,-3,5
CCOC(=O)C1=CN(CC)S(=O)(=O)NC1c1ccc2ccccc2c1 (centres undefined),-7,1,-4,/
COc1ccc2c(COC(=O)c3n[nH]c4ccccc34)cc(=O)oc2c1,38*,1,28,2
COc1ccc(/C=C2\SC(=O)N(CCCC(=O)Nc3ccc(C(=O)O)cc3)C2=O)cc1OC,0,-2,5,-2
O=C1NC(=S)SC1=Cc1ccccn1,1,64*,34,/
OC(c1ccccc1)(c1nc(-c2ccc3c(c2)OCO3)cs1)C(F)(F)F (centres undefined),-3,2,4,/
CC(=O)Nc1nc(C)c(Oc2ccccc2)c(=O)[nH]1,-5,1,-11,0
CCOC(=O)COc1cc(=O)n(CC)c2ccccc12,108*,-1,0,-5
CN(/N=C/c1c[nH]c2ccccc12)c1cnn(-c2ccc(F)c(Cl)c2)c(=O)c1Cl,48*,64*,/,-1
Cc1cc(C(=O)OCC(=O)N(CC(C)C)c2c(N)n(Cc3ccccc3)c(=O)[nH]c2=O)c(C)o1,-1,2,8,4
Nc1c(C(=O)NCCN2CCOCC2)c2nc3ccccc3nc2n1CCc1ccccc1F,0,4,11,6
COc1ccc(C(C)(O)c2nc(-c3ccc(S(C)(=O)=O)cc3)cs2)cc1 (centres undefined),-1,-5,7,/
S=c1[nH]nc(C2CCCCC2)n1/N=C/c1ccc(Br)s1,5,35*,1,-1
CC(C)N1C(=O)S/C(=C/c2ccc(Sc3nc4ccccc4[nH]3)o2)C1=O,5,88*,7,1
CCN(CC)c1ccc2cc(C(=O)c3cccs3)c(=O)oc2c1,4,84*,/,/
Cc1cc(=O)c2c(N(C)C)cccc2[nH]1,-3,-1,-7,/
CCSc1nnc(NC(=O)CSc2sc3c(O)cc(=O)[nH]c3c2C#N)s1,35,-33,59*,2
CC1(C(=O)Nc2cccc(-n3cnnn3)c2)Cc2ccccc2C(=O)O1 (centres undefined),101*,4,-2,/
Cc1c(CCOC(=O)C23CC4(C)CC(C)(CC(C)(C4)C2)C3)sc[n+]1CC(=O)c1ccccc1,3,81*,-4,1
CS(=O)(=O)c1ccc2nc(NC(=O)Nc3ccc(Cl)cc3)sc2c1,5,6,8,-1
CN(C)c1nc(SCC#N)nc(N2CCOCC2)n1,-2,43*,11,-6
SMILES,CSN deneddyl inh,HNF4A DNA FP,Rpn11 block,TPT1 inhibitor
O=S(=O)(NCCc1ccccc1)c1cccs1,-1,1,4,0
N#Cc1ccc(COc2ccc(CCO)cc2-n2nc3ccccc3n2)cc1,100*,-1,-3,5
Cc1ccc(S(=O)(=O)N2C[C@H]3C(=O)C[C@@H](c4cccc(Cl)c4)N(S(=O)(=O)c4ccc(C)cc4)[C@H]3C[C@H]2c2ccc(Cl)cc2)cc1,6,2,2,/
O=C(NCCc1ccc(O)c(Br)c1)c1ccc(Br)o1,-5,0,/,/
N=c1c(S(=O)(=O)c2ccc(Cl)cc2)cc2c(=O)n3ccccc3nc2n1Cc1ccco1,40*,5,18,8
COc1ccc(-c2nc3cc(C)ccn3c2NCC2CCCO2)cc1OC (centres undefined),4,0,-1,2
